According to PubChem BioAssay AID624313 (The Scripps Research Institute Molecular Screening Center, 2012):
The source made the active and inactive calls.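 How the source made its calls: active means reporter absorbance over solvent-only wells above 1.25 at every tested dose; inactive means the rest.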

Test system: HEK293 CYP11A1 promoter CAT reporter, ELISA absorbance
Test: activators of CYP11A1 promoter CAT reporter, late-stage follow-up, counter-screen for DAX1 inhibitor project, cell-based, absorbance, HEK293 (AID 624313)
Conditions: at 100 µM (top of the series)
Method in brief: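 Test system: transfected HEK293 with CYP11A1-promoter CAT reporter / Doses: 3-point twofold dilution series, nominal top 100 µM / Detection: colorimetric enzyme immunoassay of CAT protein, absorbance / Read-out: CAT signal relative to DMSO-treated wells / Benchmarks: pSG5 empty-vector positive control, DMSO reference / Replication: triplicate per dose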

| Compound | relative activity ratio |
| --- | --- |
| Cn1c(=O)n(C)c2cc(C(=O)Nc3ccc4c(c3)OCO4)ccc21 | 0.52 (inactive) |
| Cn1c(=O)n(C)c2cc(C(=O)Nc3ccc4c(c3)OCCO4)ccc21 | 0.27 (inactive) |
